Series [1] concerns Trypanosoma cruzi. Put plainly: Antitrypanosomal activity against Trypanosoma cruzi MHOM/Pe/2011/Arequipa;DTU 5 bloodstream trypomastigote infected in BALB/c mouse assessed as parasite-free oesophagus in chronic phase at 20 mg/kg/day, po administered for 5 consecutive days starting from day 70 post infection followed by cyclophosphamide induced immunosuppression on day 80 post infection measured after day 100 post infection by PCR method relative to control. In kind it is functional. The procedure, abridged: (§1)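 Female BALB/c mice (10–12 weeks, three per group) were infected i.p. with 5 × 10^5 Arequipa bloodstream trypomastigotes. Dosing was oral, 20 mg/kg/day for 5 days, as a suspension in 5% DMSO/0.5% HPMC. Cyclophosphamide 200 mg/kg i.p. was given at day 80 pi. At necropsy (day 100) tissues were tested by PCR on the splice leader region (primers TC/TC1, 300 bp). Scored as x/3 mice positive.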

Series [2] has as its system Trypanosoma cruzi. Put plainly: Antitrypanosomal activity against Trypanosoma cruzi MHOM/Pe/2011/Arequipa;DTU 5 bloodstream trypomastigote infected in BALB/c mouse assessed as parasite-free bone marrow in acute phase at 20 mg/kg/day, po administered for 5 consecutive days starting from day 8 post infection followed by cyclophosphamide induced immunosuppression on day 80 post infection measured after day 100 post infection by PCR method relative to control. It counts as functional. The procedure, abridged: as §1

Series [3] can be described thus: Toxicity in BALB/c mouse infected with Trypanosoma cruzi MHOM/Pe/2011/Arequipa;DTU 5 bloodstream trypomastigote assessed as increase in serum alanine aminotransferase level in acute phase at 20 mg/kg/day, po administered for 5 consecutive days starting from day 8 post infection and measured at day 14 post infection by biochemical analysis relative to control. Particulars: in vivo. In kind it is organism-based. The procedure, abridged: (§2)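 Female BALB/c mice (10–12 weeks, 14–20 g; groups of three) were infected i.p. with 5 × 10^5 Arequipa bloodstream trypomastigotes. Dosing was oral at 20 mg/kg/day for 5 days, from day 8 pi (acute) or day 70 pi (chronic), as a 2 mg/ml suspension in 5% DMSO/0.5% HPMC; controls received vehicle. Cyclophosphamide 200 mg/kg i.p. was given at day 80 pi. Serum was collected 2 days post-treatment and at necropsy by cardiac puncture and compared with infected untreated controls.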

In series [4] the test system is Trypanosoma cruzi. In words: Antitrypanosomal activity against Trypanosoma cruzi MHOM/Pe/2011/Arequipa;DTU 5 epimastigotes measured after 72 hrs by Neubauer hemocytometer. It counts as functional, organism-based. The conditions noted are these: MHOM/Pe/2011/Arequipa;DTU 5, 72 h.
Series [5] concerns Trypanosoma cruzi. In words: Antitrypanosomal activity against bloodstream trypomastigote stage of Trypanosoma cruzi IRHOD/CO/2008/SN3;DTU 1 isolated from parasite infected BALB/c Albino mouse cardiac cells after 24 hrs by Neubauer chamber based cell counting method. It counts as functional, organism-based. The conditions noted are these: IRHOD/CO/2008/SN3;DTU 1, 24 h. The procedure, abridged:
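Bloodstream trypomastigotes were taken by cardiac puncture from infected BALB/c mice and diluted in RPMI + 10% heat-inactivated FBS. At 2 × 10^6/mL they were exposed to 3.1–50.0 µM (lower where needed) for 24 h at 37 °C, 5% CO2, and counted in a Neubauer chamber. Triplicates, at least three experiments; IC50 by nonlinear regression.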

Series [6] deals with Trypanosoma cruzi. In words: Antitrypanosomal activity against Trypanosoma cruzi MHOM/Pe/2011/Arequipa;DTU 5 bloodstream trypomastigotes infected in BALB/c mouse assessed as reduction in serum Ig-G level in chronic phase at 20 mg/kg/day, po administered for 5 consecutive days starting from day 70 post infection followed by cyclophosphamide induced immunosuppression on day 80 post infection and measured at day 100 post infection by ELISA. It counts as functional, organism-based. In a few lines:
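Sera came from infected BALB/c mice (three per group) dosed orally at 20 mg/kg/day for 5 days. Sampling points: 2 days after treatment, the day before immunosuppression (acute only) and necropsy day. Anti-T. cruzi IgG was measured by indirect ELISA using parasite Fe-SOD as antigen, read as OD at 492 nm.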
A general note: An ELISA detects its analyte on a solid surface through an enzyme-linked reagent.

Series [7] is described as follows: Toxicity in BALB/c mouse infected with Trypanosoma cruzi MHOM/Pe/2011/Arequipa;DTU 5 bloodstream trypomastigote assessed as decrease in serum lactate dehydrogenase level in chronic phase at 20 mg/kg/day, po administered for 5 consecutive days starting from day 70 post infection and measured at day 76 post infection relative to control. In kind it is organism-based. More on the design: scale not given: the % may be the effect or the level left. Particulars: in vivo. In a few lines:
as §2

Series [8] deals with Trypanosoma cruzi. Put plainly: Antitrypanosomal activity against Trypanosoma cruzi MHOM/Pe/2011/Arequipa;DTU 5 bloodstream trypomastigote infected in BALB/c mouse assessed as parasitemia reactivation in acute phase at 20 mg/kg/day, po administered for 5 consecutive days starting from day 8 post infection followed by cyclophosphamide induced immunosuppression on day 80 post infection by Neubauer chamber relative to control. In kind it is functional. The procedure, abridged:
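Female BALB/c mice (three per group) were infected i.p. with 5 × 10^5 Arequipa bloodstream trypomastigotes and treated orally at 20 mg/kg/day for 5 days (vehicle 5% DMSO/0.5% HPMC). Once parasitemia was undetectable (day 80 pi), cyclophosphamide 200 mg/kg was given i.p. Bloodstream parasites were then counted to give % reactivation versus untreated controls.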

Series [9] relates to Trypanosoma cruzi. Put plainly: Antitrypanosomal activity against Trypanosoma cruzi MHOM/Pe/2011/Arequipa;DTU 5 bloodstream trypomastigotes infected in BALB/c mouse assessed as parasite-free stomach in acute phase at 20 mg/kg/day, po administered for 5 consecutive days starting from day 8 post infection followed by cyclophosphamide induced immunosuppression on day 80 post infection measured after day 100 post infection by PCR method relative to control. It counts as functional. The procedure, abridged: as §1

Series [10] deals with Trypanosoma cruzi. In words: Antitrypanosomal activity against Trypanosoma cruzi MHOM/Pe/2011/Arequipa;DTU 5 bloodstream trypomastigote infected in BALB/c mouse assessed as parasite-free heart in chronic phase at 20 mg/kg/day, po administered for 5 consecutive days starting from day 70 post infection followed by cyclophosphamide induced immunosuppression on day 80 post infection measured after day 100 post infection by PCR method relative to control. In kind it is functional. In a few lines: as §1

The test system of series [11] is Trypanosoma cruzi. Put plainly: Antitrypanosomal activity against Trypanosoma cruzi MHOM/Pe/2011/Arequipa;DTU 5 bloodstream trypomastigote infected in BALB/c mouse assessed as parasite-free brain in chronic phase at 20 mg/kg/day, po administered for 5 consecutive days starting from day 70 post infection followed by cyclophosphamide induced immunosuppression on day 80 post infection measured after day 100 post infection by PCR method relative to control. In kind it is functional. The procedure, abridged:
as §1

Series [12] in a line: Toxicity in BALB/c mouse infected with Trypanosoma cruzi MHOM/Pe/2011/Arequipa;DTU 5 bloodstream trypomastigote assessed as decrease in serum creatine kinase muscle to brain ratio level in chronic phase at 20 mg/kg/day, po administered for 5 consecutive days starting from day 70 post infection and measured at day 76 post infection relative to control. It counts as organism-based. Particulars: in vivo. More on the design: scale not given: the % may be the effect or the level left. The procedure, abridged: as §2

Series [13] relates to Trypanosoma cruzi. Put plainly: Antitrypanosomal activity against Trypanosoma cruzi MHOM/Pe/2011/Arequipa;DTU 5 epimastigote assessed as depolarization of mitochondrial membrane at IC50 measured after 72 hrs by rhodamine 123 and acridine orange staining based flow cytometry relative to control. It counts as functional. The procedure, abridged:
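They were stained with rhodamine 123 or acridine orange and analysed by flow cytometry. Index of variation = (TM−CM)/CM, from median fluorescence of treated (TM) and untreated (CM) parasites.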
In general terms: Flow cytometry measures light scatter and fluorescence of single cells or particles in a stream.

A short description of series [14]: Toxicity in BALB/c mouse infected with Trypanosoma cruzi MHOM/Pe/2011/Arequipa;DTU 5 bloodstream trypomastigote assessed as change in serum alanine aminotransferase level in chronic phase at 20 mg/kg/day, po administered for 5 consecutive days starting from day 70 post infection measured on day 100 post infection relative to control. The conditions noted are these: in vivo. In kind it is organism-based. The procedure, abridged:
as §2

Activity calls are given as the source filed them. The rule behind the calls is not given here.

As to `O=C(CCN1CCN(c2ccc(C(F)(F)F)cc2)CC1)c1ccc(O)cc1`, the Activity was 50% in [1]; 13% in series [2]; > 40% in series [3]; “<= 20%” in [7]; 85% in series [8]; 13% in [9]. Besides, the Activity is listed as 50% in [10]; 50% in series [11]; “<= 30%” in series [12]; 54.4% in series [13]; > 10% in series [14]. Moreover, the half-maximal inhibitory concentration (IC50) – broadly, the midpoint of a concentration-inhibition curve – was 22.7 µM in series [4] and 2.1 µM in series [5]. Moreover, in series [6], the outcome was Active.

On to `O=C(CCN1CCN(c2ccc(Cl)cc2)CC1)c1ccc(O)cc1`, for which the Activity in [1] is listed as 63%; in series [2], 50%; in series [3] it was > 40%; in [7], “<= 10%”; in series [8], 25%; in [9] it was 50%. Further, the Activity is 63% in series [10]; 63% in series [11]; “<= 30%” in [12]; 67.6% in series [13]; > 10% in [14]. Further, the IC50 in series [4] was 18.6 µM; in series [5], 2 µM. Moreover, the result in series [6] was Active.

As for `O=C(Cn1ccnc1[N+](=O)[O-])NCc1ccccc1` [BENZNIDAZOLE], the Activity in series [1] is on record as 38%; in series [2], 25%; in [3], > 40%; in [7], “<= 10%”; in [8] it was 65%; in series [9] it was 25%. In addition, the Activity is reported as 38% in [10]; 38% in [11]; “<= 30%” in [12]; 15.2% in series [13]; > 10% in series [14]. In addition, the IC50 in series [4] is 26.2 µM; in [5], 33.3 µM. In addition, in [6], the outcome was Active.
